What was measured:
[1] = folding enthalpy; higher = less favourable; fluorescence melt of hairpins on a sequencing array, two-state fit; conditions: sodium 0.088 M
Method in brief: (§1)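 Hairpins were imaged by Cy3 fluorescence on a sequenced MiSeq flow cell with annealed Cy3 and quencher oligos, in 50 mM Na-HEPES pH 8.0, 25 mM NaCl, in 2.5 °C steps up to 60 °C. Bootstrapped two-state fits of normalised signals gave melting temperature and folding enthalpy. Four replicates were combined by inverse variance, and fitted temperatures were raised by 9.35 °C to match UV melts.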

[2] = melting temperature; fluorescence melt of hairpins on a sequencing array, two-state fit, raised by 9.35 °C to match UV melts; conditions: sodium 0.088 M
Method in brief: as §1

| Sequence | folding enthalpy [1] [kcal/mol] | Tm [2] [°C] |
| --- | --- | --- |
| GACCATGGAAACACGGTC ((((.((....)).)))) | -31.7 | 42.5 |
| GACCATGGAAACATGGCC (.(((((....))))).) | -15.2 | 46 |
| GACCCAACGAAAGTTGTC (((..(((....)))))) | -10.5 | 29 |
| GACCCACGAAAGTGAGTC (((.(((....))).))) | -31.2 | 51.2 |
| GACCCCCGAAAGGGGTC (((.(((....)))))) | -19.9 | 67.5 |
| GACCCCGAAAGGGGAGTC ((((((....)))..))) | -9.87 | 44.6 |
| GACCCCGAAAGGGGGGTC ((((((....)))..))) | -13.3 | 67.4 |
| GACCCCGAAAGGGTAGTC ((((((....)))..))) | -15 | 44.4 |
| GACCCCGCGAAAGCGGTC (((..(((....)))))) | -5.92 | 28 |
| GACCCCGGAAACGAGGCC (.((.((....)).)).) | -15 | 27.5 |
| GACCCCGGAAACGAGGTC ((((.((....)).)))) | -36.9 | 48 |
| GACCCCGGAAACGGAGTC (((.(((....))).))) | -31.4 | 47.2 |
| GACCCGCGAAAGCGCGTC (((.(((....))).))) | -21.9 | 47.8 |
| GACCCGGGAAACCAGGCC (.((.((....)).)).) | -10.8 | 24.7 |
| GACCCGGGAAACCAGGTC ((((.((....)).)))) | -27.5 | 45.8 |
| GACCCGGGAAACCGGACC (..((((....))))..) | -10.3 | 30.3 |
| GACCCGGGAAACTGGGTC (((((.(....).))))) | -37.3 | 59.2 |
| GACCCTGAAAAGGGTC ((((((....)))))) | -33.7 | 67.5 |
| GACCGAGGAAACTCAGTC (((.(((....))).))) | -21 | 34.4 |
| GACCGCCGAAAGGCGTC (((.(((....)))))) | -8.69 | 45.4 |
| GACCGCGAAAGCGGCGTC ((((((....)))..))) | -9.59 | 51.3 |
| GACCGCGAAAGCGTGTC ((((((....))).))) | -21.2 | 63.5 |
| GACCGGACGAAAGTCGTC (((..(((....)))))) | -12.1 | 37.1 |

| Sequence | folding enthalpy [1] [kcal/mol] | Tm [2] [°C] |
| --- | --- | --- |
| GACCGTACGAAAGTAGTC (((..(((....)))))) | -13.1 | 26.5 |
| GACCTAGGAAACTGGGTC ((((.((....)).)))) | -35 | 49.6 |
| GACCTCCCGAAAGGGGTC (((..(((....)))))) | -15.2 | 40 |
| GACCTCGGAAACAAGGTC (((((.(....).))))) | -32.1 | 40.9 |
| GACCTCGGAAACGGGGTC ((((.((....)).)))) | -46.4 | 55.9 |
| GACCTGACGAAAGTCGTC (((..(((....)))))) | -9.44 | 35.9 |
| GACCTGGGAAACCGGGTC ((((.((....)).)))) | -44.8 | 57.1 |
| GACCTTACGAAAGTAGTC (((..(((....)))))) | -11 | 25.2 |
| GACGAACGAAAGTTAGTC (((.(((....))).))) | -35.8 | 49.9 |
| GACGAAGCGAAAGCTGTC (((..(((....)))))) | -16.7 | 45.4 |
| GACGACCCGAAAGGGGTC (((..(((....)))))) | -10.1 | 42.3 |
| GACGACGAAAGTCTAGTC ((((((....)))..))) | -23.8 | 41.8 |
| GACGACGGAAACGTCACC (..((((....))))..) | -11.5 | 35.4 |
| GACGAGCGAAAGCTAGTC (((.(((....))).))) | -31 | 56.8 |
| GACGAGGGAAACCTTGTC (((.(((....))).))) | -31.4 | 48.1 |
| GACGATACGAAAGTAGTC (((..(((....)))))) | -17 | 36.1 |
| GACGATCCGAAAGGAGTC (((..(((....)))))) | -22.1 | 39.8 |
| GACGCAGGAAACCACGTC ((((..(....)..)))) | -16.3 | 34.9 |
| GACGCAGGAAACTACGTC ((((.((....)).)))) | -26.6 | 43.5 |
| GACGCAGGAAACTGCATC ((.((((....)))).)) | -13.5 | 36.2 |
| GACGCCGAAAGGCAAGTC ((((((....)))..))) | -19.7 | 48.9 |
| GACGCCGAAAGGCACGTC ((((((....)))..))) | -13.4 | 48.5 |
| GACGCCGAAAGGCCGTC ((((((....))).))) | -18.7 | 61.4 |

| Sequence | folding enthalpy [1] [kcal/mol] | Tm [2] [°C] |
| --- | --- | --- |
| GACGCCGGAAACAGCGCC (.(((.(....).))).) | -17.8 | 31.8 |
| GACGCCGGAAACAGCGTC (((((.(....).))))) | -35.9 | 54.8 |
| GACGCCGGAAACGGCGCC (.(((((....))))).) | -10.5 | 56.9 |
| GACGCTGGAAACAGCGCC (.(((((....))))).) | -12.4 | 53 |
| GACGCTGGAAACGGTGTC (((.(.(....).).))) | -28.9 | 42.1 |
| GACGGAGCGAAAGCTGTC (((..(((....)))))) | -18.9 | 41.8 |
| GACGGCGAAAGCCAGTC ((((((....))).))) | -22.7 | 60.2 |
| GACGGCGAAAGCCCTGTC ((((((....)))..))) | -13.6 | 38.6 |
| GACGGCGAAAGCCGGGTC ((((((....)))..))) | -11.3 | 68.2 |
| GACGGCGAAAGCCGGTC ((((((....))).))) | -11.6 | 64 |
| GACGGCGAAAGCCTAGTC ((((((....)))..))) | -16.7 | 47.4 |
| GACGGCGAAAGCCTCGTC ((((((....)))..))) | -13.1 | 56.4 |
| GACGGCGGAAACGCTGTC (((.(((....))).))) | -37.5 | 64.7 |
| GACGGGCGAAAGCCGGTC (((.(((....))).))) | -25.9 | 65.5 |
| GACGGGGAAACCCGTC ((((((....)))))) | -37.9 | 68 |
| GACGGGGGAAACCCCGCC (.(((((....))))).) | -12.5 | 50.5 |
| GACGGGGGAAACCCTGTC (((.(((....))).))) | -37.1 | 54.4 |
| GACGGTGGAAACACCATC ((.((((....)))).)) | -16.2 | 36.5 |
| GACGGTGGAAACACTGTC (((.(((....))).))) | -45.8 | 52.1 |
| GACGTACGAAAGTAAGTC (((.(((....))).))) | -29.2 | 50.6 |
| GACGTCACGAAAGTGGTC (((..(((....)))))) | -15 | 35.6 |
| GACGTGCCGAAAGGCGTC (((..(((....)))))) | -13.3 | 46.8 |
| GACGTGCGAAAGCAAGTC (((.(((....))).))) | -31.5 | 60.5 |

| Sequence | folding enthalpy [1] [kcal/mol] | Tm [2] [°C] |
| --- | --- | --- |
| GACGTGGGAAACCACGTC (((((((....))))))) | -37.1 | 68.8 |
| GACGTGGGAAACTACGTC (((((.(....).))))) | -38.4 | 52.5 |
| GACGTTGGAAACAATGTC (((.(((....))).))) | -37.3 | 48.4 |
| GACTAAGGAAACTTAGCC (.(((((....))))).) | -20.4 | 31.3 |
| GACTACCCGAAAGGGGTC (((..(((....)))))) | -11.3 | 38.3 |
| GACTACGAAAGTATAGTC ((((((....)))..))) | -23.3 | 36.8 |
| GACTACGAAAGTATGGTC ((((((....)))..))) | -19.5 | 34.4 |
| GACTACGAAAGTATTGTC ((((((....)))..))) | -15.2 | 29.6 |
| GACTACGGAAACGTAGTC (((((((....))))))) | -37.8 | 61.4 |
| GACTATGGAAACATAGCC (.(((((....))))).) | -22.6 | 35.7 |
| GACTCACGAAAGTGGGTC (((.(((....))).))) | -41.1 | 57.6 |
| GACTCAGAAATGAGTC ((((((....)))))) | -35.9 | 54.5 |
| GACTCAGGAAACTGAATC ((.((((....)))).)) | -16.3 | 27.7 |
| GACTCAGGAAACTGAGCC (.(((((....))))).) | -16.5 | 43.6 |
| GACTCCCGAAAGGGCGTC (((.(((....))).))) | -27.3 | 53.5 |
| GACTCCCGAAAGGGGTC (((.(((....)))))) | -24.9 | 50.8 |
| GACTCCGAAAGGACAGTC ((((((....)))..))) | -19.2 | 37.9 |
| GACTCCGAAAGGACGTC ((((((....))).))) | -30.8 | 49.9 |
| GACTCCGGAAACGGAACC (..((((....))))..) | -8.88 | 26.1 |
| GACTCCGGAAACGGGGTC (((.(((....))).))) | -38 | 57.2 |
| GACTCGCGAAAGCGCGTC (((.(((....))).))) | -23.6 | 55.9 |
| GACTCGGAAACGAGTC ((((((....)))))) | -32.8 | 66.4 |
